Converted amounts (≈) assume the structure as drawn. The source made the active and inactive calls. The rule behind the calls is not given here.
Assays:
L6 = assay: Cytotoxicity against rat L6 cells; type: cell-based
Heme = assay: Inhibition of heme aggregation at 500 uM
Summary of the method: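 Hemin chloride stock (10 mM in 0.1 M NaOH), prepared fresh and held at 37°C for at least 1 h. Aggregation run in 20 mM sodium phosphate pH 5.2 with 25 μM initial heme at 37°C. Inhibitor dissolved in dimethylformamide or buffer. After incubation, samples centrifuged and absorbance read at 360 nm, with matching control values subtracted.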

Plasmodium falciparum [1] = assay: Antiplasmodial activity against chloroquine-sensitive Plasmodium falciparum 3D7 assessed as inhibition of trophozoite stage parasite growth at IC50 after 6 hr by [3H]hypoxanthine incorporation assay; type: functional, organism-based
Summary of the method: (§1)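 P. falciparum 3D7 is synchronized with sorbitol. […] Cells are washed four times, then labelled with [3H]hypoxanthine for 24 h. Growth is given as % of untreated control for each stage, in triplicate.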

Plasmodium falciparum [2] = assay: Antiplasmodial activity against chloroquine-sensitive Plasmodium falciparum 3D7 assessed as inhibition of ring stage parasite growth at IC50 after 6 hr by [3H]hypoxanthine incorporation assay; type: functional, organism-based; summary of the method: as §1
Plasmodium falciparum [3] = assay: Antiplasmodial activity against chloroquine-sensitive Plasmodium falciparum 3D7 assessed as inhibition of schizont stage parasite growth at IC50 after 6 hr by [3H]hypoxanthine incorporation assay; type: functional, organism-based; summary of the method: as §1

SMILES: COc1cc([C@@H]2c3cc4c(cc3[C@H](O)[C@H]3COC(=O)[C@H]23)OCO4)cc(OC)c1OC [PODOFILOX]
- IC50 (L6): 8 ng/mL (≈ 0.0193 µM)

SMILES: CCN(CC)CCCC(C)Nc1ccnc2cc(Cl)ccc12 (stereo not given)
- inhibition (Heme): inactive
- growth inhibition (GI) (Plasmodium falciparum [1]): Active
- growth inhibition (GI) (Plasmodium falciparum [2]): Active
- growth inhibition (GI) (Plasmodium falciparum [3]): Active

Reference: ChEMBL document CHEMBL1687720 (Antimicrob Agents Chemother, 2009)
